Published values of several laboratories.
Protocols differ between the studies behind these lines.
CDK3: Cyclin-dependent kinase 3 (CDK3, Homo sapiens, UniProt Q00526)
CDK3 with cyclin E: Cyclin-dependent kinase 3, with cyclin E (CDK3, Homo sapiens, UniProt Q00526)

`Cc1cc(-n2nc(Cc3cc(F)cc(C(F)(F)F)c3)nc2C)ccc1C(N)=O` has a remaining binding of 100% (CDK3; cell-free assay; competition with immobilised ligand; 1 µM).
The inhibition of `CS(=O)(=O)Nc1cccc(-c2csc(NC(=O)CSc3nc4nccnc4c(=O)n3CCc3ccccc3)n2)c1` is reported as 2% (Cyclin-dependent kinase 3, with cyclin E1 (CDK3, Homo sapiens, UniProt Q00526); enzyme activity; inhibitor; 10 µM).
For `COc1cc(Cl)c(C(=O)N[C@@H](CN[C@H]2CC[C@@H](N)CC2)Cc2ccc(C#N)cc2)cc1-c1ccc(CN[C@H](C)c2ccc(C)cc2)o1`, the remaining activity was 99% (CDK3 with cyclin E; enzyme activity; inhibitor; 1 µM).
`CC(C)(C)c1nc2c(s1)c1nc(N)ncc1c1ccc(NS(=O)(=O)c3c(F)cccc3F)c(F)c12` gave a remaining activity of 97% (Cyclin-dependent kinase 3, with cyclin C (CDK3, Homo sapiens, UniProt Q00526); enzyme activity; inhibitor; radiometric; 1 µM).
The remaining signal of `N#CCCc1ccc2c(c1)-c1[nH]c3ccc([N+](=O)[O-])cc3c1CC(=O)N2` is reported as 39.7% (CDK3 with cyclin E; cell-free assay; 0.5 µM).
For `Cc1ccc(Nc2nccc(N(C)c3ccc4c(C)n(C)nc4c3)n2)cc1S(N)(=O)=O`, the inhibition was 8% (CDK3 with cyclin E; enzyme activity; inhibitor; 10 µM).
For `CN(C)CC#Cc1ccc(OCCCc2sc(N3CCc4cccc(C(=O)Nc5nc6ccccc6s5)c4C3)nc2C(=O)O)c(F)c1`, the remaining binding was 68% (CDK3; cell-free assay; competition with immobilised ligand; 1 µM).
For `Cc1ccc(NC(=O)c2ccc(C)c(C(F)(F)F)c2)cc1C#Cc1nn(C2CCC(O)CC2)c2ncnc(N)c12` (stereo not drawn), the remaining signal was 93% (CDK3 with cyclin E; cell-free assay; 10 µM).
`CN(C)c1ncnc(-c2ccc3nc(Nc4cc(CN5CCN(C(=O)CC(F)(F)F)CC5)ccn4)[nH]c3c2)c1Cl` gave a remaining binding of 86% (CDK3; cell-free assay; competition with immobilised ligand; 1 µM).
`Nc1ncnc2occ(-c3ccc(NC(=O)Nc4cc(C(F)(F)F)ccc4F)cc3)c12` has a remaining signal of 0.05% (CDK3; cell-free assay; inhibitor; 20 µM).
With `O=C(Nc1cnn(-c2csc(C(=O)NC3COC3)c2)c1)Nc1c(F)cccc1Cl` the remaining activity was 92.2% (CDK3 with cyclin E; enzyme activity; inhibitor; 5 µM).
For `CN1CC(Oc2cnc(C#N)cc2-c2ccn3nc(NC(=O)C4CC4)cc3c2)C1`, the inhibition was 4% (CDK3 with cyclin E; enzyme activity; inhibitor; 1 µM).
With `Cc1ccc(C(=O)Nc2ccc(CN3CCN(C)CC3)c(C(F)(F)F)c2)cc1C#Cc1cnc2cccnn12` the remaining activity was 95% (CDK3; enzyme activity; inhibitor; 23.5 nM).
The remaining signal of `Oc1cccc(-c2nc(N3CCOCC3)c3oc4ncccc4c3n2)c1` is reported as 93.9% (CDK3 with cyclin E; cell-free assay; 0.5 µM).
`NS(=O)(=O)c1cc(NC(=O)C2(c3ccccc3Cl)CC2)ccc1Oc1cccc(Cl)c1` gave a remaining binding of 90% (CDK3; cell-free assay; competition with immobilised ligand; 1 µM).
`Cc1cc(NC(=O)c2cccc3cc(-c4cccc5[nH]nc(N)c45)ccc23)ccc1F` has an activity vs control of 96% (CDK3 with cyclin E; enzyme activity; inhibitor; 0.1 µM).
With `Cc1cnc(NC2CCOCC2)nc1-n1cnc(C(=O)NC(CN)c2cc(F)cc(Cl)c2)c1` (stereo not drawn) the remaining activity was 5% (CDK3 with cyclin E; enzyme activity; inhibitor; radiometric; 1 µM).
`O=C(NCc1ncc(C(F)(F)F)cc1Cl)c1ccc2c(c1)C1(CCS(=O)(=O)CC1)[C@@H](C1CC1)N2S(=O)(=O)c1ccc(F)cc1` gave a remaining binding of 41% (CDK3; cell-free assay; competition with immobilised ligand; 1 µM).
For `CNC(=O)c1cc(Oc2ccc(NC(=O)Nc3ccc(Cl)c(C(F)(F)F)c3)cc2)ccn1`, the inhibition was 0% (CDK3 with cyclin E; enzyme activity; inhibitor; 10 µM).
`Cc1nc(C2CCN(C(=O)c3ccc(OC(F)(F)F)cc3N)CC2)c2ncc(N3CCN(C)CC3)cc2n1` has a remaining binding of 100% (CDK3; cell-free assay; competition with immobilised ligand; 1 µM).
`Cc1sc(C(=O)NC2COC2)cc1-n1cc(NC(=O)Nc2c(F)cccc2Cl)cn1` has a remaining activity of 103% (Cyclin-dependent kinase 3, with cyclin E2 (CDK3, Homo sapiens, UniProt Q00526); enzyme activity; inhibitor; 10 µM).
With `CCCCN(CCCC)C(=O)CN1C[C@H](c2cc(OC)c3c(c2)OCO3)[C@@H](C(=O)O)[C@@H]1CC(C)(C)CCC` the remaining binding was 100% (CDK3; cell-free assay; competition with immobilised ligand; 1 µM).
The inhibition of `CCN(CC)CCNC(=O)c1c(C)[nH]c(/C=C2\C(=O)Nc3ccc(F)cc32)c1C` is reported as 1% (CDK3 with cyclin E; enzyme activity; inhibitor; 0.3 µM).
`O=C(Nc1cnn(-c2csc(C(=O)NC3COC3)c2)c1)Nc1ccccc1Cl` has a remaining activity of 107% (CDK3 with cyclin E; enzyme activity; inhibitor; 5 µM).
